Source: paper PMC10839117 (Cell chemical biology, 2023)
Entries after “also recorded” stand apart in the source; their conditions may differ. Primed or numbered codes have the meaning given here. Where no end group is shown, it is not given here. [ ]: non-standard residue; d: D form. two‑PEG linker = not defined here; YHJ1039 = not defined here; PEG2′ = two-PEG linker

Key:
[1] = molecular target: WEE1-nanoluciferase fusion protein (Homo sapiens, UniProt P30291); assay: WEE1 cellular engagement assay; type: cell-based; settings: nano-BRET, HEK-293T cells, one hour
Chain of WEE1-nanoluciferase fusion protein (P30291 whole entry, the tested form may be a part): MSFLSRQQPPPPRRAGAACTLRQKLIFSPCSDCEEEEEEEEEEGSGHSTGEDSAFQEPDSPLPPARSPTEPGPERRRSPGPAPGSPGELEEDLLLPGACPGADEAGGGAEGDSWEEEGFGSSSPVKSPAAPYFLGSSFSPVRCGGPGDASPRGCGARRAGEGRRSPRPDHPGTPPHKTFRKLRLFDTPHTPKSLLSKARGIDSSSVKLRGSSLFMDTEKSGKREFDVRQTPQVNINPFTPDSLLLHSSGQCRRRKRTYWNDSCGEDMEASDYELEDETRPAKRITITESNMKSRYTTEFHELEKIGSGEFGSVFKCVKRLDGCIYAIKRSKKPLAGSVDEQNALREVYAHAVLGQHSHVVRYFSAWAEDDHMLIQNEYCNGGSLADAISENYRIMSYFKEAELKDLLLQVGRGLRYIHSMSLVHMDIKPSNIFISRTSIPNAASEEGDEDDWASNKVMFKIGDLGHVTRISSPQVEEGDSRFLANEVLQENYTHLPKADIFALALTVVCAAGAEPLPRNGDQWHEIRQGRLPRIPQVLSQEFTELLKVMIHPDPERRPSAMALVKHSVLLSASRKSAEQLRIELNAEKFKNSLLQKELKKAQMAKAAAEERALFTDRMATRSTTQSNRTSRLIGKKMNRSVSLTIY
Procedure, shortened: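 HEK-293T cells were transiently transfected with a WEE1-nanoluciferase plasmid. The next day they were replated at 8,000 cells/well in phenol red-free DMEM with 4% FBS, together with K-5 tracer and 2 μM MLN4924. After 1 h, DMSO-normalised test compound was added. One hour later, nano-BRET detection reagent was added. The BRET ratio (610/450 nm) was normalised to DMSO wells.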

[2] = system: NEK9, FAK, CDK4, CDK6, and WEE1; assay: Kinase degradation by Western blotting, MOLM-14 cells; type: cell-based, human; settings: 24 hours; for kinase degradation activity compared between compounds: Western blot, DB0614 comparison at 1 μM
[3] = cited from earlier work
KLHDC2-WEE1 = KLHDC2-WEE1 (Homo sapiens, UniProt P30291+Q9Y2U9); assay: GST pulldown assay with purified KLHDC2 and WEE1 proteins; type: binding
Chain of KLHDC2-WEE1 (P30291 299-569 limits assumed, one chain of several): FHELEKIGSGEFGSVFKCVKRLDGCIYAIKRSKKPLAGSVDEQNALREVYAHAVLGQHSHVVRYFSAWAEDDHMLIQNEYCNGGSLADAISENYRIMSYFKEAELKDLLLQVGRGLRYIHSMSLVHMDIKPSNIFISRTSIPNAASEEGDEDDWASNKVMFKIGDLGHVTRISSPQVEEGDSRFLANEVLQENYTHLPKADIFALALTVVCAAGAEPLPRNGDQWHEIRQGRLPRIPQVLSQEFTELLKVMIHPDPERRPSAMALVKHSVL
Procedure, shortened: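 Purified proteins were His6-GST-KLHDC2 (propeller domain, residues 1-362, lacking the autoinhibitory C-terminus; E. coli-expressed) and the WEE1 kinase domain with its tag removed by TEV. They were incubated with DMSO or test compound for 1 h on ice in 20 mM Tris-HCl pH 8.5, 150 mM NaCl, 1 mM TCEP, 0.05% NP-40 substitute. Glutathione-agarose was added for 1 h at 4°C, followed by three washes. Bound material was analysed by SDS-PAGE.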

CDK4 [4] = molecular target: T1, CDK4 (Homo sapiens, UniProt P11802); assay: Kinase degradation by Western blotting, CDK4; type: cell-based; settings: MOLM-14 cells
T1 sequence (P11802 whole entry): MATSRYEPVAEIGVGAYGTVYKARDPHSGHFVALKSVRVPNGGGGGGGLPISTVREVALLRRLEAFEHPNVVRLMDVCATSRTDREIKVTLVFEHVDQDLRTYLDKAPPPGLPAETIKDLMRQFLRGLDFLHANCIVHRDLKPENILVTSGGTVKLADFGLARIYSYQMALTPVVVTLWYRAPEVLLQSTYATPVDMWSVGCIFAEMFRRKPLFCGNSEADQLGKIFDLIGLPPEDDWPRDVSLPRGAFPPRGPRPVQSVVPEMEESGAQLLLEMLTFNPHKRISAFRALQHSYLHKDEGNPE
Procedure, shortened: (§1)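 MOLM-14 cells (RPMI-1640, 10% FBS, 37°C, 5% CO2) were exposed to test compound for 24 h. Cells were washed in PBS, lysed with protease inhibitors, and equal protein was boiled in SDS sample buffer. Blots were blocked for at least 1 h in TBST/5% milk, then probed with kinase antibodies at 1:1,000 and HRP secondaries at 1:10,000. DC50 was taken from quantitative Western blotting.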

WEE1 = WEE1 (Homo sapiens, UniProt P30291); assay: Kinase degradation by Western blotting, WEE1; type: cell-based; settings: MOLM-14 cells
Chain of WEE1 (P30291 whole entry): as the sequence (P30291 whole entry, the tested form may be a part) above
Procedure, shortened: as §1

CDK6 = CDK6 (Homo sapiens, UniProt Q00534); assay: Kinase degradation by Western blotting, CDK6; type: cell-based; settings: read-out: DC50 CDK6, MOLM-14 cells, 24 hours
Chain of CDK6 (Q00534 whole entry): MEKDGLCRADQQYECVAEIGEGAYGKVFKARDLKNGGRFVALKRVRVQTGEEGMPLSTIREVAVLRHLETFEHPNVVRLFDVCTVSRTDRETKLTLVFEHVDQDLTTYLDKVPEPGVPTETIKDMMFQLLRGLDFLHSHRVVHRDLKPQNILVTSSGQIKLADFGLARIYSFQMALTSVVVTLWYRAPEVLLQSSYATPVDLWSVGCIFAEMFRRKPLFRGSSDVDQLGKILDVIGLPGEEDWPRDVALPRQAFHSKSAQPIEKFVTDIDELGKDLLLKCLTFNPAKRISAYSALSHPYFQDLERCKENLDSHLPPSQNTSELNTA
Procedure, shortened: as §1

MOLM-14 cells = assay: Cell proliferation assay; type: cell-based, human
Procedure, shortened: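 MOLM-14 cells were plated at low density and treated in triplicate or quadruplicate with DMSO-balanced test compound, with or without MLN4924. After 72 h, CellTiter-Glo was added for 10–15 min at room temperature and luminescence was read. Signal was normalised to DMSO-only wells, or to DMSO plus MLN4924 at the matching MLN4924 concentration.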

[5] = molecular target: WEE1 kinase domain (residues 290-576) (Homo sapiens, UniProt P30291); assay: HiBiT degradation assay, WEE1 kinase domain; type: cell-based
Chain of WEE1 kinase domain (residues 290-576) (P30291 290-576): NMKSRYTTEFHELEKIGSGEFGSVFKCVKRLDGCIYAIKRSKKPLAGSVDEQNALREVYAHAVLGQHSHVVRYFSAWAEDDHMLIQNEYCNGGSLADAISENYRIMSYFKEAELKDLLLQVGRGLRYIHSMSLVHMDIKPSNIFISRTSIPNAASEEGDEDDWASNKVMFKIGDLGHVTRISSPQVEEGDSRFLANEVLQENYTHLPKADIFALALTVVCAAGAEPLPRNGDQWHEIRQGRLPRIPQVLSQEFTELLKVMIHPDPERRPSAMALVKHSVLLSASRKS
Procedure, shortened: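 Pooled selected cells, checked for kinase expression by lytic HiBiT, grown with 10% FBS and 1% penicillin-streptomycin at 37°C, 5% CO2. Cells were dispensed and treated in triplicate or quadruplicate with DMSO balanced, then lysed for HiBiT luminescence after 6 h. For the MLN4924 arm, cells were pretreated 2 h with 1 μM MLN4924. HiBiT signal was normalized to CellTiter-Glo viability per matching condition and to DMSO.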

NEK9 = molecular target: T2, NEK9 (Homo sapiens, UniProt Q8TD19); assay: Kinase degradation by Western blotting, NEK9; type: cell-based; settings: read-out: DC50 NEK9, MOLM-14 cells, 24 hours
T2 sequence (Q8TD19 1-979): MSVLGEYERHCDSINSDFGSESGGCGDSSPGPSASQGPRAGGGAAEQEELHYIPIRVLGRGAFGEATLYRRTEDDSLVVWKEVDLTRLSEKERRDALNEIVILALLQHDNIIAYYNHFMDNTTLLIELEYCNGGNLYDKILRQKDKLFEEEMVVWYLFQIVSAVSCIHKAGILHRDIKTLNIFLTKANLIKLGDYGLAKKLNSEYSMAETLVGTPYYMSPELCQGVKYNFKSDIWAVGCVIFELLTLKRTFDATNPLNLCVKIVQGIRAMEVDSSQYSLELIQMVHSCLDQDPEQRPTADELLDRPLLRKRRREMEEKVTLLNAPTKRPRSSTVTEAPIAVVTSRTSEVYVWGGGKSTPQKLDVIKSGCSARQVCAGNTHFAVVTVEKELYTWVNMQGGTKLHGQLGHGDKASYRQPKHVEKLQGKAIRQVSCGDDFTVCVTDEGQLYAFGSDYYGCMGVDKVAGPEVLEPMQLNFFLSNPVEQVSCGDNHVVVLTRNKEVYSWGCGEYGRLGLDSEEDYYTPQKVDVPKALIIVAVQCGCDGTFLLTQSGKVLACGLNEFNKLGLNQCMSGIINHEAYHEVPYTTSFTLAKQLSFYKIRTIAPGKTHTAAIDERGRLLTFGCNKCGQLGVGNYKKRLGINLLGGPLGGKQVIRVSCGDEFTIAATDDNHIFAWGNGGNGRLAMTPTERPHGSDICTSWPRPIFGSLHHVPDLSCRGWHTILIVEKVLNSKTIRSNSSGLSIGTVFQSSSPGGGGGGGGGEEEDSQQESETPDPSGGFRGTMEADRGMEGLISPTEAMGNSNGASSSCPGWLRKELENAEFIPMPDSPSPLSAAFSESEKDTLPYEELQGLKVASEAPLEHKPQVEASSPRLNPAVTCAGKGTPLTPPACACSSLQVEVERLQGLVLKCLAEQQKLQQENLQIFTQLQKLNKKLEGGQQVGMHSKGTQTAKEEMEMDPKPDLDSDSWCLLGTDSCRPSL
Procedure, shortened: as §1

CDK4 [6] = molecular target: T1, CDK4; assay: HiBiT degradation assay, CDK4; type: cell-based
Procedure, shortened: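 MOLM-14 cells were lentivirally transduced with HiBiT-tagged kinase (GSGS linker, EF1a promoter) and pooled after 1 μg/ml puromycin selection. Cells were pretreated for 2 h with 1 μM MLN4924, then treated with test compound for 6 h in triplicate or quadruplicate. Lytic HiBiT luminescence was normalised to the matching CellTiter-Glo viability signal and to DMSO for each treatment.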

KLHDC2 = molecular target: T3, KLHDC2 (Homo sapiens, UniProt Q9Y2U9); assay: TR-FRET binding assay, KLHDC2
T3 sequence (Q9Y2U9 1-362): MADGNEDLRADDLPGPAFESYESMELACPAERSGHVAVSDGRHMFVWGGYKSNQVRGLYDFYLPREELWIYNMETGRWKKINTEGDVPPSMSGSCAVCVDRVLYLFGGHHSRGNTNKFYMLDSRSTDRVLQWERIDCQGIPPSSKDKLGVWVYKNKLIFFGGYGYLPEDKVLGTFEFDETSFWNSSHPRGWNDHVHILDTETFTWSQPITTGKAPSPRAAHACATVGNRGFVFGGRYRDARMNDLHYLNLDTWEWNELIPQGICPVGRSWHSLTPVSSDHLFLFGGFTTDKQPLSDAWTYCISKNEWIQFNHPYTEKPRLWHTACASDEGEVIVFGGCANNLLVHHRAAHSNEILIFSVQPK

WEE1 and CDK4 RNA = assay: RT-PCR of WEE1 and CDK4 RNA; type: cell-based, human; settings: MOLM-14 cells, 1 μM, 24 hours
WEE1 and CDK4 = assay: Kinase degradation by Western blotting in a panel of cancer cell lines; type: cell-based, human; settings: 1 μM
Procedure, shortened: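 Cancer cell lines were grown in RPMI-1640 (MOLM-14, MV-4-11, MOLT-4, DLD1, K562, SW480, MDA-MB-231, MCF7), EMEM (Detroit 551) or DMEM (GIST-T1, Hs27), each with 10% FBS and 1% pen-strep at 37°C, 5% CO2. Cells were treated with test compound, washed in PBS and lysed with protease inhibitors. Equal protein was blotted; membranes were blocked in TBST/5% milk, then probed with primaries at 1:1,000 and HRP secondaries at 1:10,000.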

FAK = FAK (Homo sapiens, UniProt Q05397); assay: Kinase degradation by Western blotting, FAK; type: cell-based; settings: read-out: DC50 FAK, MOLM-14 cells, 24 hours
Chain of FAK (Q05397 whole entry): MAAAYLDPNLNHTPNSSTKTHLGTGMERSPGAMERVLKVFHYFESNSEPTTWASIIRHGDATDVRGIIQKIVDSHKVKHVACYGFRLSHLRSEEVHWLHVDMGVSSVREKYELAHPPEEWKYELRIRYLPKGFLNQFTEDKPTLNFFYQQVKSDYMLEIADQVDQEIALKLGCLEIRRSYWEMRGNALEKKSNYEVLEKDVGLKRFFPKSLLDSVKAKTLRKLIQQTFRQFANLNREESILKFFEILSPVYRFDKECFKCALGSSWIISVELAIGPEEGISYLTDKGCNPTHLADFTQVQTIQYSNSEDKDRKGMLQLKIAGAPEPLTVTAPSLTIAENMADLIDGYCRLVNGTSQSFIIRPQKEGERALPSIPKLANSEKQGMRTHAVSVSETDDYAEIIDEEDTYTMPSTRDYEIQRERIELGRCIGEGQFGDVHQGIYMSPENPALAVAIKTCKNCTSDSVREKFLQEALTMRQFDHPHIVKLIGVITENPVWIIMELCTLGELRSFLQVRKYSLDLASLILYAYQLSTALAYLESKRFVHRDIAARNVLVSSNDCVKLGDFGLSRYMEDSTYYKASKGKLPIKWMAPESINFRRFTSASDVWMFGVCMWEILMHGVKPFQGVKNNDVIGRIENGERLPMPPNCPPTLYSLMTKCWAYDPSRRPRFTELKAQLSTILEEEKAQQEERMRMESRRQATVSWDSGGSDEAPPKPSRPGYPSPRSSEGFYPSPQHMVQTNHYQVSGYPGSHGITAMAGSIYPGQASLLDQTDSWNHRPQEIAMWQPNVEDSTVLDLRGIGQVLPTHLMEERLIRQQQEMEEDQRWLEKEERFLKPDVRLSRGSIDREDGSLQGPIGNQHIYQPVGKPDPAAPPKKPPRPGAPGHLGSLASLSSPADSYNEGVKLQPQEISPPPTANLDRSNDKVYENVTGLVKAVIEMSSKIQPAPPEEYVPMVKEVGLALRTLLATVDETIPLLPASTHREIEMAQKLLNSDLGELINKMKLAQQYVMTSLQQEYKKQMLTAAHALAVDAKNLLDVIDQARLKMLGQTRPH
Procedure, shortened: as §1

[7] = molecular target: T4, His6-GST-KLHDC2 (residues 1-362, propellor domain, lacking the autoinhibitory C-terminus) (UniProt Q9Y2U9 1-362); assay: AlphaScreen or HTRF
T4 sequence (looked up): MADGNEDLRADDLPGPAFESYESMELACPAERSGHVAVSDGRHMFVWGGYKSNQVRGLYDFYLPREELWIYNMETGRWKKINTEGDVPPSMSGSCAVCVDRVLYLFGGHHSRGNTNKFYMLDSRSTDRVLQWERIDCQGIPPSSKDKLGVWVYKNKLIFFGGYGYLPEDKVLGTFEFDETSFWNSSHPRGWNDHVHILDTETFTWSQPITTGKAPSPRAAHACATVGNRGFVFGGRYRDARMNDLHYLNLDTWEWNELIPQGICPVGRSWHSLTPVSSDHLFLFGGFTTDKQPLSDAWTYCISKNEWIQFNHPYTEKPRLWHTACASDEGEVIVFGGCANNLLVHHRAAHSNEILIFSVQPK

[8] = 1 μM MLN4924 two hours, then six-hour experiment

C=CCn1c(=O)c2cnc(Nc3ccc(N4CCN(C)CC4)cc3)nc2n1-c1cccc(C(C)(C)O)n1 [AZD1775, reference compound]
WEE1 target engagement (in words) ([1]; YHJ1039 versus AZD1775): comparable

CS(=O)(=O)Nc1cccc(-c2csc3cnc(Nc4ccc(N5CCN(CCCCCOc6cccc7c6C(=O)N(C6CCC(=O)NC6=O)C7=O)CC5)cc4)nc23)c1 (centres unmarked) [DB0614, reference compound]
kinase degradation activity compared between compounds [2]: more effective kinase degrader than KYH1872 (26)
cytotoxicity [3]: cytotoxic

KYH1872 (26): two-PEG linker connects YHJ1039 with a seven amino acid SelK peptide (PPPMAGG) ({YHJ1039-two‑PEG linker}-PPPMAGG; reading uncertain)
WEE1 engagement, fold less efficient than ZNL-02-096 ([1]; MLN4924 pretreated): ~ 300 fold
induced KLHDC2-WEE1 binding (KLHDC2-WEE1): can induce between KLHDC2-WEE1 binding
kinase degradation (Western blot, in words) ([2]; KYH1872 at 1 and 10 μM): induced the degradation
kinase degradation activity compared between compounds [2]: slightly improved degradation activity when compared with KYH1886 (25)
DC50 (CDK4 [4]; read-out: DC50 CDK4, Western blotting, 24 hours): 457 nM
time at which CDK4 degradation was observable (CDK4 [4]; time course Western blot): 12 h
DC50 (WEE1; read-out: DC50 WEE1, Western blotting, 24 hours): 302 nM
time at which WEE1 degradation was observable (WEE1; time course Western blot): 12 h
DC50 (CDK6): 1070 nM
effect on cell proliferation with MLN4924 co-treatment (MOLM-14 cells; co-treatment with increasing concentrations of MLN4924): blunted the negative effect
EC50 (MOLM-14 cells; read-out: Cell viability (EC50), MOLM-14 cells, 72 hours after treatment): 1060 nM
WEE1 degradation after MLN4924 pretreatment (HiBiT) [5, 8]: prevented WEE1 and CDK4 degradation
DC50 WEE1-KD (HiBiT) ([5]; MOLM-14 cells, six hours, n.d. = not determined (no degradation)): 1,290 nM
DC50 (NEK9): 1000 nM
CDK4 degradation after MLN4924 pretreatment (HiBiT) (CDK4 [6]; [8]): prevented WEE1 and CDK4 degradation
Dmax CDK4 (HiBiT) (CDK4 [6]; maximum total fraction of the target degraded, given as a fraction, MOLM-14 cells, six hours): 0.32
KLHDC2 binding (in words) (KLHDC2; biochemical binding assay, limit of detection ~2 nM): binds to the KLHDC2 protein; also recorded: tighter than the limit of detection
WEE1 and CDK4 RNA levels (WEE1 and CDK4 RNA): not changed
WEE1 and CDK4 degradation in MOLM-14 and MV4-11 cells (WEE1 and CDK4): displayed WEE1 and CDK4 degradation
DC50 (FAK): 933 nM

KYH2011 (27): identical to KYH1872 (26) except reversed methionine stereocenter, PPP(D-Met)AGG ({YHJ1039-PEG2′}-PPP[dM]AGG; reading uncertain; also: printed as PPP(D-Met)AGG)
inhibition of cell proliferation (in words) (MOLM-14 cells; MOLM-14 cells, 72 hours): did not cause kinase degradation or inhibit cell proliferation
Kd (KLHDC2; read-out: KLHDC2 binding (KD), TR-FRET, FITC-PPPMAGG probe, His6-GST-KLHDC2): 155 nM

B1: KYH1872 (26) (peptide)
peptide: {YHJ1039-two‑PEG linker}-PPPMAGG
modifications: reading uncertain
Kd [7]: < 2 nM
